The source of these data is ChEMBL document CHEMBL1133563, “Development of new hydroxamate matrix metalloproteinase inhibitors derived from functionalized 4-aminoprolines” (J Med Chem, 2000).

One data set has as its target T1, Matrilysin (Homo sapiens, UniProt P09237).
T1 sequence (P09237 whole entry): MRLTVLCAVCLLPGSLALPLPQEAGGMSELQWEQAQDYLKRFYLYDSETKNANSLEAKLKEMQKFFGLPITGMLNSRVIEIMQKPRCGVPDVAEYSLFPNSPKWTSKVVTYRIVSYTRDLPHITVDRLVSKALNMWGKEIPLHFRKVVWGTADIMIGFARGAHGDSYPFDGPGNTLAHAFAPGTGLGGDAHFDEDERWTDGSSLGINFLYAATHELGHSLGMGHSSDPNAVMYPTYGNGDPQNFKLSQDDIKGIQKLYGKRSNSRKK
The data set can be described thus: In vitro inhibitory activity against matrix metalloprotease-7 (matrilysin, MMP-7). A digest of the protocol: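 Human recombinant truncated enzymes, final MMP-1 8 nM, MMP-3 16 nM, MMP-7 2 nM. Quenched-fluorescence assay with Mca-Pro-Leu-Gly-Leu-Dpa-Ala-Arg-NH₂ (4 µM) in 50 mM Tris pH 7.5, 0.2 M NaCl, 5 mM CaCl₂, 0.02% Brij-35 at 25 °C. Fluorescence (ex 328/em 393 nm) read kinetically for 30 min.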

For data set [1], the target named is 72 kDa type IV collagenase (Homo sapiens, UniProt P08253). The data set can be described thus: In vitro inhibitory activity against matrix metalloprotease -2 (gelatinase-A).
72 kDa type IV collagenase, sequence (P08253 whole entry): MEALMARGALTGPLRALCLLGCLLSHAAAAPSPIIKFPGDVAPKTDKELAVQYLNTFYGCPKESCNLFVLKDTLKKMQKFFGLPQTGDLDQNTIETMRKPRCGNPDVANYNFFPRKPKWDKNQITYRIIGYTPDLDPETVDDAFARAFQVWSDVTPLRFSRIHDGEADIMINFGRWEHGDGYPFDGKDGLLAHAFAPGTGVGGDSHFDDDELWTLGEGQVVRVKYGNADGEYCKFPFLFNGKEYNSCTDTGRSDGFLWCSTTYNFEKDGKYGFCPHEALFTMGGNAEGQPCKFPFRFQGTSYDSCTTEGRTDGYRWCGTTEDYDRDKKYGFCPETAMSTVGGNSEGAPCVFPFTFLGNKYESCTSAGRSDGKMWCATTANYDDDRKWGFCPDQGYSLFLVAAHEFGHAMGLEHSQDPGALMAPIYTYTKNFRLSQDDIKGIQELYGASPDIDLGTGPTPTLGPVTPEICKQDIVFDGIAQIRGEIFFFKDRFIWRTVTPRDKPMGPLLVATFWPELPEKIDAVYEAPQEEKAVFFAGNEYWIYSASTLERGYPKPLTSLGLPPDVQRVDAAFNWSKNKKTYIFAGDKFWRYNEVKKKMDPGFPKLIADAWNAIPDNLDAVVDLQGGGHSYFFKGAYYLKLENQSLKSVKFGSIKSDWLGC
Another data set deals with T2, Interstitial collagenase (Homo sapiens, UniProt P03956).
T2 sequence (P03956 whole entry): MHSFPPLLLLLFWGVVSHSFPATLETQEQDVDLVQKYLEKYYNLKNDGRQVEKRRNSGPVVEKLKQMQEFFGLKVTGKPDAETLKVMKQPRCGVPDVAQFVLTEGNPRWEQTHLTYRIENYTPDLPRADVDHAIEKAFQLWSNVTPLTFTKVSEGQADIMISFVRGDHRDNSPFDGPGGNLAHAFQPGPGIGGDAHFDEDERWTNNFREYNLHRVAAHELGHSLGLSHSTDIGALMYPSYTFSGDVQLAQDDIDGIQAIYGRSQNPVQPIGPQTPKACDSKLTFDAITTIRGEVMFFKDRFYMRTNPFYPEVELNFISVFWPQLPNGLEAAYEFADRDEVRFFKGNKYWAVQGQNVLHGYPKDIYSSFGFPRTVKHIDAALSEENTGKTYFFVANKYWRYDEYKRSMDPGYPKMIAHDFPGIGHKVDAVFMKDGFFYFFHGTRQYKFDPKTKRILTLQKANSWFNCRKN
The data set can be described thus: In vitro inhibitory activity against matrix metalloprotease -1 (collagenase-1).

For data set [2], the target named is T3, Stromelysin-1 (Homo sapiens, UniProt P08254). The data set can be described thus: In vitro inhibitory activity against matrix metalloprotease -3 (stromelysin).
T3 sequence (P08254 whole entry): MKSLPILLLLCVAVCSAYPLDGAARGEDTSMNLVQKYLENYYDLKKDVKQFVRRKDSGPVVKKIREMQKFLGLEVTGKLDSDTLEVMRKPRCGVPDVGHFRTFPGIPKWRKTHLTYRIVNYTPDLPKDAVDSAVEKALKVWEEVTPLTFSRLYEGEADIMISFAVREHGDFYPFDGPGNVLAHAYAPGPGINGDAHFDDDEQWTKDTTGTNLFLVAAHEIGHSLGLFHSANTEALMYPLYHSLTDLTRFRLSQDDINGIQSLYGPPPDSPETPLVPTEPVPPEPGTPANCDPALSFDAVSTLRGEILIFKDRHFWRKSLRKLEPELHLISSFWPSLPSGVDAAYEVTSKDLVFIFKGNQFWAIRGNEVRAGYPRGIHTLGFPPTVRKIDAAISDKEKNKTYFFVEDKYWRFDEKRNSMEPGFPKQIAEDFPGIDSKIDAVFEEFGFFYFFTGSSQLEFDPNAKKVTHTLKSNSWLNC
The target of data set [3] is T4, Collagenase 3 (Homo sapiens, UniProt P45452).
For data set [4], the target named is T4, Collagenase 3. Briefly: In vitro inhibitory activity against human recombinant matrix metalloprotease-13 (collagenase-3).
Another data set is filed under the species Rattus norvegicus. Briefly: Time over 100 ng/ml in fasted rats. The settings on record: in vivo.
The target in data set [5] is T4, Collagenase 3. This is another data set of the same source.
Data set [6] deals with T3, Stromelysin-1. Briefly: Inhibition of matrix metalloprotease-3 (stromelysin). The gist of the method:
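Human recombinant truncated MMP-3 (E. coli-expressed), 16 nM final, with fluorogenic substrate Mca-Pro-Leu-Gly-Leu-Dpa-Ala-Arg-NH₂ at 4 µM, 25 °C, in 50 mM Tris pH 7.5, 0.2 M NaCl, 5 mM CaCl₂, 0.02% Brij-35.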

Data set [7] is described as follows: Compound demonstarted an oral bioavailability of […]% with the half-life time as given in rats. The settings on record: rat, in vivo. In kind it is ADME, organism-based.
Data set [8] can be described thus: Mean (%CV) PK parameters for CL(mL/min/kg). In kind it is ADME, organism-based. The following applies: rat, in vivo. A digest of the protocol: (§1)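 Single-compound study in male Sprague-Dawley rats, dosed intravenously and orally in a parallel-group design. Parameters were derived from mean plasma concentration-time profiles.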
Data set [9] is described as follows: Pharmacokinetic half time was determined intravenously in rats. In kind it is ADME, organism-based. The following applies: rat, in vivo, iv. The gist of the method:
as §1

Data set [10] in a line: Oral bioavailability measured by the ratio of […] area under concentration. In kind it is ADME, organism-based. The following applies: rat, in vivo. The gist of the method: as §1
A short description of data set [11]: Mean (%CV) PK parameters for Vdss(mL/kg). Type of data set: ADME, organism-based. The following applies: rat, in vivo; read-out: Vdss. The gist of the method:
as §1

With `CCCCOc1ccc(S(=O)(=O)N2C[C@@H](N3CCS(=O)(=O)CC3)C[C@@H]2C(=O)NO)cc1`, the concentration for half-maximal inhibition (IC50) is 3400 nM at Matrilysin; 7 nM in data set [1]; above 1000 nM at Interstitial collagenase; 12 nM at Stromelysin-1 [2]; 0.9 nM against Collagenase 3 [3].
For the compound `COc1ccc(S(=O)(=O)N2C[C@@H](NS(C)(=O)=O)C[C@@H]2C(=O)NO)cc1`, the IC50 is 2700 nM against Matrilysin; 2 nM at Collagenase 3 [4]; 2 nM in data set [1]; 260 nM on Interstitial collagenase; 42 nM on Stromelysin-1 [2].
For the compound `CCCCOc1ccc(S(=O)(=O)N2C[C@@H](N3C(=O)NC(SC)C3=O)C[C@@H]2C(=O)NO)cc1` (some centres undefined), the half-maximal inhibitory concentration (IC50) against Matrilysin was 850 nM; at Collagenase 3 [4], below 0.5 nM; in [1], 49 nM; on Interstitial collagenase, 750 nM; against Stromelysin-1 [2], 42 nM.
Turning to `CCCOc1ccc(S(=O)(=O)N2C[C@@H](N3CCOCC3)C[C@@H]2C(=O)NO)cc1`, the concentration for half-maximal inhibition (IC50) at Matrilysin is 16500 nM; on Collagenase 3 [4], 1 nM; against Interstitial collagenase, 490 nM; against Stromelysin-1 [2] it was 7 nM. In addition, the “Time over 100ng/ml” value in the data set listed under Rattus norvegicus was 4.5 h.
For the compound `CCCCOc1ccc(S(=O)(=O)N2C[C@@H](N3C(=O)CN(CCC)C3=O)C[C@@H]2C(=O)NO)cc1`, the IC50 was 1200 nM against Matrilysin; 0.3 nM on Collagenase 3 [4]; 0.4 nM in data set [1]; 570 nM on Interstitial collagenase; 10 nM against Stromelysin-1 [2].
The like results for `CCCOc1ccc(S(=O)(=O)N2C[C@@H](N3CCCC3)C[C@@H]2C(=O)NO)cc1` were, in that order, 8700 nM, 1 nM, below 1 nM, 310 nM and 8 nM.
Consider `COCCOc1ccc(S(=O)(=O)N2C[C@@H](N3C(=O)CN(C)C3=O)C[C@@H]2C(=O)NO)cc1`, for which the IC50 on Matrilysin worked out at 9100 nM; in data set [1], 1 nM; on Interstitial collagenase it was 1800 nM; on Stromelysin-1 [2], 26 nM; at Collagenase 3 [3], 4.4 nM. Further, the “Time over 100ng/ml” value in the data set listed under Rattus norvegicus worked out at 0 h.
With `CCCN1CC(=O)N([C@H]2C[C@H](C(=O)NO)N(S(=O)(=O)c3ccc(OCCOC)cc3)C2)C1=O`, the IC50 was found to be 11000 nM against Matrilysin; 2 nM on Collagenase 3 [4]; 2 nM in [1]; 2500 nM on Interstitial collagenase; 30 nM against Stromelysin-1 [2].
For the compound `CCCN([C@H]1C[C@H](C(=O)NO)N(S(=O)(=O)c2ccc(OC)cc2)C1)S(C)(=O)=O`, the IC50 against Matrilysin was found to be 920 nM; on Collagenase 3 [4], 0.8 nM; in data set [1], 0.8 nM; on Interstitial collagenase, 33 nM; on Stromelysin-1 [2], 10 nM.
Regarding `CCCN(C(=O)[C@H](C)O)[C@H]1C[C@H](C(=O)NO)N(S(=O)(=O)c2ccc(OC)cc2)C1`, the IC50 on Matrilysin came out at 8500 nM; on Collagenase 3 [4] it was 1 nM; in data set [1], 0.7 nM; against Interstitial collagenase it was 87 nM; on Stromelysin-1 [2], 2 nM.
For `COc1ccc(S(=O)(=O)N2C[C@@H](N)C[C@@H]2C(=O)NO)cc1`, in that order: 4300 nM, 5 nM, 6 nM, 250 nM and 23 nM.
For `COc1ccc(S(=O)(=O)N[C@H]2C[C@H](C(=O)NO)N(S(=O)(=O)c3ccc(OC)cc3)C2)cc1`, in that order: 3000 nM, 2 nM, 3 nM, 350 nM and 36 nM.
Turning to `C=CCN1CC(=O)N([C@H]2C[C@H](C(=O)NO)N(S(=O)(=O)c3ccc(OCCC)cc3)C2)C1=O`, the half-inhibitory concentration (IC50) came to 2600 nM against Matrilysin; 0.4 nM on Collagenase 3 [4]; 0.8 nM in data set [1]; 350 nM against Interstitial collagenase; 11 nM at Stromelysin-1 [2].
Regarding `CCCN(C(=O)[C@@H](O)CCc1ccccc1)[C@H]1C[C@H](C(=O)NO)N(S(=O)(=O)c2ccc(OC)cc2)C1`, the concentration for half-maximal inhibition (IC50) against Collagenase 3 [5] was 0.5 nM; in [1], 0.6 nM; against Interstitial collagenase, 260 nM; against Stromelysin-1 [2] it was 12 nM.
Take `COc1ccc(S(=O)(=O)N2C[C@@H](N(Cc3cccnc3)S(C)(=O)=O)C[C@@H]2C(=O)NO)cc1`: the IC50 at Matrilysin worked out at 2700 nM; at Collagenase 3 [4], 1 nM; in data set [1], 2 nM; against Interstitial collagenase, 74 nM; on Stromelysin-1 [2], 6 nM. For the same compound, the “Time over 100ng/ml” value in the data set filed under Rattus norvegicus stood at 0 h.
Take `CCCCOc1ccc(S(=O)(=O)N2C[C@@H](N3C(=O)CN(C)C3=O)C[C@@H]2C(=O)NO)cc1`: the concentration for half-maximal inhibition (IC50) against Matrilysin worked out at 1600 nM; against Stromelysin-1 [6], 2 nM. For the same compound, the “Time over 100ng/ml” value in the data set filed under Rattus norvegicus was determined as 0 h.
Take `CCCCOc1ccc(S(=O)(=O)N2C[C@@H](N3CCOCC3)C[C@@H]2C(=O)NO)cc1`: the 50% inhibitory concentration (IC50) was determined as 5400 nM on Matrilysin; 4 nM in data set [1]; 920 nM against Interstitial collagenase; 5 nM at Stromelysin-1 [2]; 0.6 nM at Collagenase 3 [3]. Further, the half-life in data set [7] was 1.7 h; in data set [9] it was 0.4 h. The “Time over 100ng/ml” value in the data set listed under Rattus norvegicus was determined as 3.5 h. The clearance in data set [8] came out at 30 mL/min/kg. The bioavailability in data set [10] is 6%. Besides, in data set [11], the Vd was determined as 0.408 L/kg.
In the case of `C=CCN1CC(=O)N([C@H]2C[C@H](C(=O)NO)N(S(=O)(=O)c3ccc(OCCOC)cc3)C2)C1=O`, the 50% inhibitory concentration (IC50) on Matrilysin was 11000 nM; on Collagenase 3 [4] it was 2 nM; in data set [1] it was 2 nM; at Interstitial collagenase, 2900 nM; on Stromelysin-1 [2] it was 46 nM.
Regarding `CCCCOc1ccc(S(=O)(=O)N2C[C@@H](NS(C)(=O)=O)C[C@@H]2C(=O)NO)cc1`, the half-maximal inhibitory concentration (IC50) against Matrilysin worked out at 3900 nM; at Collagenase 3 [4], 0.7 nM; in data set [1], 0.8 nM; at Interstitial collagenase, 1300 nM.
As for `CCCCOc1ccc(S(=O)(=O)N2C[C@@H](N3C(=O)NC(C)(C)C3=O)C[C@@H]2C(=O)NO)cc1`, the 50% inhibitory concentration (IC50) is 450 nM at Matrilysin; 2 nM in data set [1]; 780 nM against Interstitial collagenase; 3 nM against Stromelysin-1 [2]; below 0.5 nM at Collagenase 3 [3].
On to `C=CCN1CC(=O)N([C@H]2C[C@H](C(=O)NO)N(S(=O)(=O)c3ccc(OCCCC)cc3)C2)C1=O`, for which the IC50 against Matrilysin turned out to be 1000 nM; at Collagenase 3 [4], 0.4 nM; against Interstitial collagenase, 480 nM; on Stromelysin-1 [2], 7 nM. The “Time over 100ng/ml” value in the data set listed under Rattus norvegicus was 4 h.
